Active and inactive are the calls of the source. The calls are words filed in the database; no cut-off is given here.
Legend:
[1] = Volume of distribution at steady state in rat; format: ADME; conditions: in vivo, read-out: Vdss
[2] = target: T1, Glutamate NMDA receptor; GRIN1/GRIN2B (Homo sapiens, UniProt Q05586+Q13224); assay: Positive allosteric modulation of recombinant human GluN1/GluN2B receptor stably expressed in HEK293 cells assessed as increase in glycine/L-glutamate-induced channel current at -70 mV holding potential by IonWork whole cell patch clamp method relative to control
[3] = test system: Rattus norvegicus; assay: Improvement in social recognition in 20 to 21 months old Wistar Han rat model of aged-induced memory deficit assessed as reduction in time spent with familiar juvenile at 10 mg/kg, ip administered 4 hrs prior to training trial and measured after 30 mins; format: functional, organism-based
[4] = Drug uptake in 20 to 21 months old Wistar Han rat model of aged-induced memory deficit brain at 3 mg/kg, ip measured after 4 hrs; format: ADME, organism-based; conditions: read-out: Drug uptake
[5] = Clearance in iv dosed rat; format: ADME, organism-based; conditions: in vivo
[6] = Stability in human liver microsomes; format: ADME, Microsome; conditions: read-out: Stability
[7] = target: T2, Glutamate NMDA receptor; GRIN1/GRIN2A (Homo sapiens, UniProt Q05586+Q12879); assay: Positive allosteric modulation of recombinant human GluN1/GluN2A receptor stably expressed in HEK293 cells assessed as increase in glycine/L-glutamate-induced channel current at -70 mV holding potential by IonWork […] method; format: cell-based
Outline: (§1)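 Stable HEK293 lines expressing GluN1/GluN2A or GluN1/GluN2B, measured by automated whole-cell patch clamp (Ionworks Barracuda). Cells were held at -70 mV and stepped to -45 mV during agonist application (EC20 L-glutamate plus 50 µM glycine). The test article was first pre-applied alone for 5 min, then co-applied with agonist to record potentiation. Concentration-response percent potentiation gave EC50 and Emax.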

[8] = test system: Rattus norvegicus; assay: Improvement in social recognition in 20 to 21 months old Wistar Han rat model of aged-induced memory deficit assessed as reduction in time spent with familiar juvenile at 3 mg/kg, ip administered 4 hrs prior to training trial and measured after 30 mins; format: functional, organism-based
[9] = Drug uptake in 20 to 21 months old Wistar Han rat model of aged-induced memory deficit brain at 10 mg/kg, ip measured after 4 hrs; format: ADME, organism-based; conditions: read-out: Drug uptake
[10] = Stability in rat liver microsomes; format: ADME, Microsome; conditions: read-out: Stability
[11] = test system: Rattus norvegicus; assay: Improvement in social recognition in 20 to 21 months old Wistar Han rat model of aged-induced memory deficit assessed as reduction in time spent with familiar juvenile at 1 mg/kg, ip administered 4 hrs prior to training trial and measured after 30 mins; format: functional, organism-based
[12] = Drug uptake in 20 to 21 months old Wistar Han rat model of aged-induced memory deficit brain at 1 mg/kg, ip measured after 4 hrs; format: ADME, organism-based; conditions: read-out: Drug uptake
[13] = target: T1, Glutamate NMDA receptor; GRIN1/GRIN2B; assay: Positive allosteric modulation of recombinant human GluN1/GluN2B receptor stably expressed in HEK293 cells assessed as increase in glycine/L-glutamate-induced channel current at -70 mV holding potential by IonWork […] method; format: cell-based; outline: as §1
[14] = target: T2, Glutamate NMDA receptor; GRIN1/GRIN2A; assay: Positive allosteric modulation of recombinant human GluN1/GluN2A receptor stably expressed in HEK293 cells assessed as increase in glycine/L-glutamate-induced channel current at -70 mV holding potential by IonWork […] method relative to control; format: cell-based; outline: as §1
[15] = test system: Hippocampus; assay: Induction of synaptic plasticity in postnatal 120 to 150 day rat brain hippocampal slice assessed as stimulation of theta burst stimulaiton-induced field potential potentiation at 1 uM treated 20 mins prior to theta burst stimulation and measured after 60 mins by electrophysiological method; format: functional, tissue-based
[16] = Ratio of drug level in Sprague-Dawley rat brain to plasma at 2.5 mg/kg, iv measured after 1 hr; format: ADME, organism-based; conditions: brain and plasma, read-out: BPR
[17] = Oral bioavailability in rat; format: ADME, organism-based; conditions: in vivo
[18] = target: Glutamate NMDA receptor; Grin1/Grin2a (Rattus norvegicus, UniProt P35439+Q00959); assay: Positive allosteric modulation of recombinant rat GluN1/GluN2A receptor expressed in Xenopus laevis oocytes assessed as increase in glycine/L-glutamate-induced channel current at -80 mV holding potential by two-electrode voltage clamp method; format: cell-based
[19] = Half life in rat; format: ADME; conditions: in vivo
[20] = target: T2, Glutamate NMDA receptor; GRIN1/GRIN2A; assay: Positive allosteric modulation of recombinant human GluN1/GluN2A receptor expressed in Xenopus laevis oocytes assessed as increase in glycine/L-glutamate-induced channel current at -80 mV holding potential by two-electrode voltage clamp method relative to control; format: cell-based
[21] = target: Glutamate NMDA receptor; Grin1/Grin2a (Rattus norvegicus) (UniProt P35439+Q00959); assay: Positive allosteric modulation of recombinant rat GluN1/GluN2A receptor expressed in Xenopus laevis oocytes assessed as increase in glycine/L-glutamate-induced channel current at -80 mV holding potential by two-electrode voltage clamp method relative to control; format: cell-based
[22] = target: T2, Glutamate NMDA receptor; GRIN1/GRIN2A; assay: Positive allosteric modulation of recombinant human GluN1/GluN2A receptor expressed in Xenopus laevis oocytes assessed as increase in glycine/L-glutamate-induced channel current at -80 mV holding potential by two-electrode voltage clamp method; format: cell-based
[23] = organism: Canis lupus familiaris; assay: Positive allosteric modulation of recombinant dog GluN1/GluN2A receptor expressed in Xenopus laevis oocytes assessed as increase in glycine/L-glutamate-induced channel current at -80 mV holding potential by two-electrode voltage clamp method relative to control; format: cell-based
[24] = Positive allosteric modulation of recombinant dog GluN1/GluN2A receptor expressed in Xenopus laevis oocytes assessed as increase in glycine/L-glutamate-induced channel current at -80 mV holding potential by two-electrode voltage clamp method; format: cell-based; conditions: Canis lupus familiaris

Q: Which results are given for `C[C@H](CCC(C)(C)O)[C@H]1CC[C@H]2[C@@H]3CC=C4C[C@@](C)(O)CC[C@]4(C)[C@H]3CC[C@]12C`?
A: Vd [1]: 0.65 L/kg; Emax [2]: 92%; Activity [3]: Active; concentration at 4 h [4]: 900 nM; clearance [5]: 18.3 mL/min/kg; microsomal CLint [6]: 13 µL/min/mg; EC50 [7]: 480 nM; Activity [8]: inactive; concentration at 4 h [9]: 3700 nM; microsomal CLint [10]: 35 µL/min/mg; Activity [11]: Active; concentration at 4 h [12]: 400 nM; EC50 [13]: 38 nM; Emax [14]: 220%; Activity [15]: Active; Kp at 1 h [16]: 0.6; bioavailability [17]: 28%

Q: For `CC(C)[C@@H](O)CC[C@@H](C)[C@H]1CC[C@H]2[C@@H]3CC=C4C[C@@H](O)CC[C@]4(C)[C@H]3CC[C@]12C`, which Vd [1] is on record?
A: 2.5 L/kg

Q: What about the Emax [2] of the same compound?
A: 150%

Q: What about the EC50 [18] of the same compound?
A: 650 nM

Q: And the half-life [19]?
A: 32.4 min

Q: And the Emax [20]?
A: 73%

Q: What about the clearance [5] of the same compound?
A: 98.3 mL/min/kg

Q: And the Emax [21]?
A: 180%

Q: And the microsomal CLint [6]?
A: 10 µL/min/mg

Q: And the EC50 [7]?
A: 150 nM

Q: What about the EC50 [22] of the same compound?
A: 300 nM

Q: And the microsomal CLint [10]?
A: 52 µL/min/mg

Q: And the EC50 [13]?
A: 530 nM

Q: And the Emax [23]?
A: 130%

Q: What about the Emax [14] of the same compound?
A: 210%

Q: What about the EC50 [24] of the same compound?
A: 650 nM

Q: What about the bioavailability [17] of the same compound?
A: 9%
